23 compounds from ChEMBL document CHEMBL1134445, “Design and synthesis of potent C(2)-symmetric diol-based HIV-1 protease inhibitors: effects of fluoro substitution” (J Med Chem, 2001) can be followed below.

Assay [1] deals with Human immunodeficiency virus type 1 protease (Human immunodeficiency virus 1) (UniProt Q72874). Put plainly: Anti-HIV-1 activity against mutant HIV-1 in MT-4 cells (mutation selected with compound 1). In kind it is functional, cell-based. As to conditions: MT4. The procedure, abridged:
(§1)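 Resistant HIV-1 IIIb raised in MT4 cells: started at sub-ED50 drug with 20-50 TCID50 virus, p24 in supernatant tracked, cell-free virus passaged at 5-fold rising drug levels until growing above 50-fold wild-type ED50; these supernatants served as stocks. ED50 then determined in MT4 cells by XTT cytopathic-effect assay.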

The target is the same in assay [2]. Put plainly: Anti-HIV-1 activity against mutant HIV-1 in MT-4 cells (mutation selected with nelfinavir). In kind it is functional, cell-based. The conditions noted are these: MT4. The procedure, abridged:
as §1

For assay [3] the target is unchanged. Put plainly: Anti-HIV-1 activity against mutant HIV-1 in MT-4 cells (mutation selected with saquinavir). In kind it is functional, cell-based. The conditions noted are these: MT4. The procedure, abridged:
as §1

For assay [4] the target is unchanged. Put plainly: Anti-HIV-1 activity against Wild type virus in MT-4 cells. It is filed as functional, cell-based. The conditions noted are these: MT4. The procedure, abridged: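 MT4 cells infected with HIV-1; in vitro antiviral ED50 derived from colorimetric XTT read-out of virus cytopathic effect.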
The target of assay [5] is Human immunodeficiency virus type 1 protease (Human immunodeficiency virus 1, UniProt Q72874). As to the kind of experiment: Inhibitory concentration against HIV-1 protease. The procedure, abridged: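 Recombinant HIV-1 protease, cloned and expressed in Escherichia coli; inhibition measured by fluorometric assay and reported as Ki.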
The target of assay [6] is Human immunodeficiency virus type 1 protease (Human immunodeficiency virus 1) (UniProt Q72874). Put plainly: Anti-HIV-1 activity against mutant HIV-1 in MT-4 cells (mutation selected with ritonavir). It is filed as functional, cell-based. The conditions noted are these: MT4. The procedure, abridged:
as §1

Assay [7] concerns Human immunodeficiency virus 1. As to the kind of experiment: Anti-HIV-1 activity against Wild type virus. in MT-4 cells. In kind it is functional. The conditions noted are these: Human immunodeficiency virus 1, MT4; read-out: ED50 (the source's name). The procedure, abridged:
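Antiviral ED50 determined in MT4 cells infected with HIV-1; cytopathogenic effect read out by colorimetric XTT assay.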

SMILES strings stand for the structures.

As a reminder, the Ki is the dissociation constant of the complex between target and ligand, obtained from inhibition or displacement.

`CNC(=O)[C@@H](NC(=O)[C@H](OCc1ccc(F)c(F)c1)[C@H](O)[C@@H](O)[C@@H](OCc1ccc(F)c(F)c1)C(=O)N[C@H](C(=O)NC)C(C)C)C(C)C`: the ED50 in assay [1] is 2.84 µM; in assay [2] it was 0.85 µM; in assay [3], 0.81 µM; in assay [4], 0.67 µM; in assay [6], 1.22 µM. In addition, the Ki in assay [5] turned out to be 0.00198 µM.
For `CNC(=O)[C@@H](NC(=O)[C@H](OCc1cc(F)ccc1F)[C@H](O)[C@@H](O)[C@@H](OCc1cc(F)ccc1F)C(=O)N[C@H](C(=O)NC)C(C)C)C(C)C`, the ED50 in assay [1] came to 10.7 µM; in assay [2] it was 1.38 µM; in assay [3] it was 1.38 µM; in assay [4], 0.65 µM; in assay [6], 10.9 µM. Besides, the affinity in assay [5] corresponds to a Ki of 0.00198 µM.
For the compound `Cc1c(O)cccc1C(=O)N[C@@H](CSc1ccccc1)[C@H](O)CN1C[C@H]2CCCC[C@H]2C[C@H]1C(=O)NC(C)(C)C`, the ED50 is 0.07 µM in assay [1]; 2.44 µM in assay [2]; 0.12 µM in assay [3]; 0.02 µM in assay [4]; 0.11 µM in assay [6].
For `CNC(=O)[C@@H](NC(=O)[C@H](OCc1cccc(F)c1)[C@H](O)[C@@H](O)[C@@H](OCc1cccc(F)c1)C(=O)N[C@H](C(=O)NC)C(C)C)C(C)C`, the ED50 in assay [1] came to 1.84 µM; in assay [2], 1.1 µM; in assay [3] it was 1.04 µM; in assay [4], 0.68 µM; in assay [6] it was 1.69 µM. Moreover, the affinity in assay [5], expressed as Ki, was 0.00183 µM.
With `CNC(=O)[C@@H](NC(=O)[C@H](OCc1cccc(F)c1F)[C@H](O)[C@@H](O)[C@@H](OCc1cccc(F)c1F)C(=O)N[C@H](C(=O)NC)C(C)C)C(C)C`, the ED50 came out at 1.54 µM in assay [1]; 0.34 µM in assay [2]; 1.11 µM in assay [3]; 0.66 µM in assay [4]; 2.26 µM in assay [6]. This compound also gave a Ki in assay [5] of 0.00128 µM.
In the case of `CNC(=O)[C@@H](NC(=O)[C@H](OCc1ccccc1F)[C@H](O)[C@@H](O)[C@@H](OCc1ccccc1F)C(=O)N[C@H](C(=O)NC)C(C)C)C(C)C`, the ED50 came to 9.34 µM in assay [1]; 1.15 µM in assay [2]; 0.63 µM in assay [3]; 0.28 µM in assay [4]; 7.45 µM in assay [6]. In addition, in assay [5], the Ki came to 0.00192 µM.
Take `CC(C)c1nc(CN(C)C(=O)N[C@H](C(=O)N[C@@H](Cc2ccccc2)C[C@H](O)[C@H](Cc2ccccc2)NC(=O)OCc2cncs2)C(C)C)cs1`: the ED50 in assay [1] was found to be 0.98 µM; in assay [2], 0.15 µM; in assay [3], 0.41 µM; in assay [4], 0.06 µM; in assay [6], 2.47 µM.
For `O=C(NC1c2ccccc2C[C@H]1O)[C@H](OCc1cc(F)cc(F)c1)[C@H](O)[C@@H](O)[C@@H](OCc1cc(F)cc(F)c1)C(=O)N[C@H]1c2ccccc2C[C@H]1O` (some centres undefined), the ED50 in assay [1] turned out to be 0.23 µM; in assay [2], 0.24 µM; in assay [3], 0.09 µM; in assay [4], 0.05 µM; in assay [6] it was 1.06 µM. Also, the Ki in assay [5] turned out to be 0.005 µM.
Consider `O=C(NC1c2ccccc2C[C@H]1O)[C@H](OCc1ccccc1)[C@H](O)[C@@H](O)[C@@H](OCc1ccccc1)C(=O)N[C@H]1c2ccccc2C[C@H]1O` (some centres undefined), for which the ED50 came out at 0.46 µM in assay [1]; 0.1 µM in assay [2]; 0.07 µM in assay [3]; 0.1 µM in assay [4]; 1.28 µM in assay [6]. Moreover, the affinity in assay [5], expressed as Ki, was 0.00122 µM.
With `CC(C)(C)NC(=O)[C@@H]1C[C@@H]2CCCC[C@@H]2CN1C[C@@H](O)[C@H](Cc1ccccc1)NC(=O)[C@H](CC(N)=O)NC(=O)c1ccc2ccccc2n1`, the ED50 in assay [1] came to 0.01 µM; in assay [2], 0.03 µM; in assay [3], 0.08 µM; in assay [4] it was 0.01 µM; in assay [6] it was 0.01 µM.
As to `CNC(=O)[C@@H](NC(=O)[C@H](OCc1ccc(F)cc1F)[C@H](O)[C@@H](O)[C@@H](OCc1ccc(F)cc1F)C(=O)N[C@H](C(=O)NC)C(C)C)C(C)C`, the ED50 in assay [1] turned out to be 3.35 µM; in assay [2], 0.48 µM; in assay [3], 1.17 µM; in assay [4], 0.72 µM; in assay [6] it was 1.89 µM. In assay [5], this compound returned a Ki of 0.00112 µM.
For the compound `O=C(NC1c2ccccc2C[C@H]1O)[C@H](OCc1cc(F)ccc1F)[C@H](O)[C@@H](O)[C@@H](OCc1cc(F)ccc1F)C(=O)N[C@H]1c2ccccc2C[C@H]1O` (some centres undefined), the ED50 in assay [1] turned out to be 0.16 µM; in assay [2], 0.1 µM; in assay [3] it was 0.08 µM; in assay [4], 0.02 µM; in assay [6], 0.71 µM. Further, in assay [5], the Ki came out at 0.00329 µM.
As to `O=C(NC1c2ccccc2C[C@H]1O)[C@H](OCc1ccc(F)cc1F)[C@H](O)[C@@H](O)[C@@H](OCc1ccc(F)cc1F)C(=O)N[C@H]1c2ccccc2C[C@H]1O` (some centres undefined), the ED50 in assay [1] came to 0.67 µM; in assay [2], 0.25 µM; in assay [3], 0.37 µM; in assay [4], 0.11 µM; in assay [6], 1.73 µM. In assay [5], affinity was put at a Ki of 0.00165 µM.
Turning to `CNC(=O)[C@@H](NC(=O)[C@H](OCc1ccccc1)[C@H](O)[C@@H](O)[C@@H](OCc1ccccc1)C(=O)N[C@H](C(=O)NC)C(C)C)C(C)C`, the EC50 in assay [7] worked out at 1.32 µM. For the same compound, the ED50 in assay [1] is 8.13 µM; in assay [2] it was more than 15 µM; in assay [3], 6.1 µM; in assay [6], more than 15 µM. Besides, the inhibition constant (Ki) in assay [5] amounted to 0.0008 µM.
As to `CNC(=O)[C@@H](NC(=O)[C@H](OCc1c(F)cccc1F)[C@H](O)[C@@H](O)[C@@H](OCc1c(F)cccc1F)C(=O)N[C@H](C(=O)NC)C(C)C)C(C)C`, the ED50 in assay [1] is more than 15 µM; in assay [2] it was 7.14 µM; in assay [3], 8.14 µM; in assay [4], 1.35 µM; in assay [6], more than 15 µM. Besides, in assay [5], the affinity, expressed as Ki, was 0.00173 µM.
Take `O=C(NC1c2ccccc2C[C@H]1O)[C@H](OCc1cccc(F)c1F)[C@H](O)[C@@H](O)[C@@H](OCc1cccc(F)c1F)C(=O)N[C@H]1c2ccccc2C[C@H]1O` (some centres undefined): the ED50 in assay [1] is 0.24 µM; in assay [2], 0.06 µM; in assay [3] it was 0.05 µM; in assay [4] it was 0.03 µM; in assay [6], 0.88 µM. In addition, the Ki in assay [5] turned out to be 0.004 µM.
For the compound `O=C(NC1c2ccccc2C[C@H]1O)[C@H](OCc1ccc(F)cc1)[C@H](O)[C@@H](O)[C@@H](OCc1ccc(F)cc1)C(=O)N[C@H]1c2ccccc2C[C@H]1O` (some centres undefined), the ED50 in assay [1] came out at 1.13 µM; in assay [2], 0.56 µM; in assay [4] it was 0.25 µM; in assay [6], 1.13 µM. In assay [5], this compound displayed a Ki of 0.00539 µM.
In the case of `O=C(NC1c2ccccc2C[C@H]1O)[C@H](OCc1ccccc1F)[C@H](O)[C@@H](O)[C@@H](OCc1ccccc1F)C(=O)N[C@H]1c2ccccc2C[C@H]1O` (some centres undefined), the ED50 in assay [1] came out at 0.27 µM; in assay [2] it was 0.21 µM; in assay [3], 0.08 µM; in assay [4] it was 0.05 µM; in assay [6], 0.51 µM. In assay [5], this compound came in with a Ki of 0.00326 µM.
For the compound `CNC(=O)[C@@H](NC(=O)[C@H](OCc1ccc(F)cc1)[C@H](O)[C@@H](O)[C@@H](OCc1ccc(F)cc1)C(=O)N[C@H](C(=O)NC)C(C)C)C(C)C`, the ED50 stood at 7.82 µM in assay [1]; 1.32 µM in assay [2]; 3.65 µM in assay [3]; 1.17 µM in assay [4]; 0.97 µM in assay [6]. Also, the Ki in assay [5] is 0.00179 µM.
Take `O=C(NC1c2ccccc2C[C@H]1O)[C@H](OCc1cccc(F)c1)[C@H](O)[C@@H](O)[C@@H](OCc1cccc(F)c1)C(=O)N[C@H]1c2ccccc2C[C@H]1O` (some centres undefined): the ED50 is 0.18 µM in assay [1]; 0.21 µM in assay [2]; 0.95 µM in assay [3]; 0.06 µM in assay [4]; 0.53 µM in assay [6]. The compound also yielded a Ki in assay [5] of 0.00713 µM.
As to `O=C(NC1c2ccccc2C[C@H]1O)[C@H](OCc1c(F)cccc1F)[C@H](O)[C@@H](O)[C@@H](OCc1c(F)cccc1F)C(=O)N[C@H]1c2ccccc2C[C@H]1O` (some centres undefined), the ED50 came to 0.31 µM in assay [1]; 0.25 µM in assay [2]; 0.13 µM in assay [3]; 0.06 µM in assay [4]; 1.39 µM in assay [6]. The Ki in assay [5] worked out at 0.00164 µM.
Regarding `O=C(NC1c2ccccc2C[C@H]1O)[C@H](OCc1ccc(F)c(F)c1)[C@H](O)[C@@H](O)[C@@H](OCc1ccc(F)c(F)c1)C(=O)N[C@H]1c2ccccc2C[C@H]1O` (some centres undefined), the ED50 in assay [1] amounted to 1.05 µM; in assay [2], 0.3 µM; in assay [3], 0.16 µM; in assay [4], 0.13 µM; in assay [6], 1.3 µM. The compound also registered a Ki in assay [5] of 0.0039 µM.
As for `CNC(=O)[C@@H](NC(=O)[C@H](OCc1cc(F)cc(F)c1)[C@H](O)[C@@H](O)[C@@H](OCc1cc(F)cc(F)c1)C(=O)N[C@H](C(=O)NC)C(C)C)C(C)C`, the ED50 in assay [1] worked out at 1.32 µM; in assay [2] it was 0.34 µM; in assay [3], 1.64 µM; in assay [4], 0.42 µM; in assay [6], 1.4 µM. In assay [5], this compound registered a Ki of 0.00198 µM.
